In ChEMBL document CHEMBL1139795, “Capped diaminopropionamide-glycine dipeptides are inhibitors of CC chemokine receptor 2 (CCR2)” (Bioorg Med Chem Lett, 2007) one finds inhibition and IC50 data, which are given here for 53 compounds.

SMILES strings stand for the structures.

In assay [1] the target is T1, C-C chemokine receptor type 1 (Homo sapiens) (UniProt P32246).
T1 sequence (whole entry): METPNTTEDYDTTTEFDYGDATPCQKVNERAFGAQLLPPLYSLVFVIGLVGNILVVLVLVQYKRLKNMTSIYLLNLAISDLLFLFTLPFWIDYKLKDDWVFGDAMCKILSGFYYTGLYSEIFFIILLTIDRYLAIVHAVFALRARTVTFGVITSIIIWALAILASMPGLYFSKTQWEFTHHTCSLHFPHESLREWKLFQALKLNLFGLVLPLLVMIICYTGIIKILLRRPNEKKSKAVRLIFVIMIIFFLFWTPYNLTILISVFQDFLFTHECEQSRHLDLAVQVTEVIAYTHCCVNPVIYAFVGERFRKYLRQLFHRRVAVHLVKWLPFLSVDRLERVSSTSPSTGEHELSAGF
As to the kind of experiment: Inhibition of CCR1 at 10 uM.

Assay [2] addresses C-C chemokine receptor type 2 (Homo sapiens, UniProt P41597). In words: Displacement of [125]MCP1 from CCR2 in human PBMCs. The method, boiled down:
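Competition binding with 0.3 nM [125I]MCP-1 on human peripheral blood mononuclear cells at 23 °C. IC50 given as mean ± SD (n = 2) or mean ± SEM (n > 2). Single determinations are listed with n = 1.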

C-C chemokine receptor type 2, sequence (P41597 whole entry): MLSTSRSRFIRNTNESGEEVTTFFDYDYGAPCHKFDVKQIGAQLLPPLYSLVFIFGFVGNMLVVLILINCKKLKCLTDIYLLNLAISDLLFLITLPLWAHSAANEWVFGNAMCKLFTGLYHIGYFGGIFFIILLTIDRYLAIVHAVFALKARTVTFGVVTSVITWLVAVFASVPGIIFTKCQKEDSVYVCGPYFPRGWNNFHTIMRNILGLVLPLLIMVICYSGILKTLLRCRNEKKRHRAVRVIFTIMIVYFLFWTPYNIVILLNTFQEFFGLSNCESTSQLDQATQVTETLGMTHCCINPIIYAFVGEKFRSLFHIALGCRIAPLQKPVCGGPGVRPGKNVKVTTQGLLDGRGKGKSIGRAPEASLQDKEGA

In the case of `CCNC(=O)[C@@H](NC(=O)CNC(=O)c1cccc(C(F)(F)F)c1)[C@@H](C)NCc1ccc(C)cc1C`, the inhibition in assay [1] was < 30%. In assay [2], this compound displayed a concentration for half-maximal inhibition (IC50) of 130 nM. As for `Cc1ccc(CNC[C@H](NC(=O)CNC(=O)c2cccc(C(F)(F)F)c2)C(=O)N(C)C)c(C)c1`, the inhibition in assay [1] was < 30%. For the same compound, the 50% inhibitory concentration (IC50) in assay [2] stood at 250 nM. Turning to `CCC(C)(C)NC(=O)[C@H](CNCc1ccc(C)cc1C)NC(=O)CNC(=O)c1cccc(C(F)(F)F)c1`, the inhibition in assay [1] is < 30%. In addition, the IC50 in assay [2] amounted to 120 nM. On to `CC(C)(C)NC(=O)[C@H](CNCc1ccc(Br)cc1)NC(=O)CNC(=O)c1cccc(C(F)(F)F)c1`, for which the inhibition in assay [1] is < 30%. This compound had an IC50 in assay [2] of 1700 nM. For the compound `CCc1ccccc1CNC[C@H](NC(=O)CNC(=O)c1cccc(C(F)(F)F)c1)C(=O)NC(C)(C)C`, the inhibition in assay [1] is < 30%. Besides, the IC50 in assay [2] is 380 nM. For `Cc1ccc(CNCC[C@H](NC(=O)CNC(=O)c2cccc(C(F)(F)F)c2)C(N)=O)c(C)c1`, in that order: < 30% and 3000 nM.

With `Cc1ccc(CNC[C@@H](C)NC(=O)CNC(=O)c2cccc(C(F)(F)F)c2)c(C)c1`, the inhibition in assay [1] was < 30%. Take `Cc1ccccc1CNC[C@H](NC(=O)CNC(=O)c1cccc(C(F)(F)F)c1)C(=O)NC(C)(C)C`: the inhibition in assay [1] was < 30%. Further, the IC50 in assay [2] was determined as 400 nM. On to `CCNC(=O)[C@@H](CNCc1ccc(C)cc1C)NC(=O)CNC(=O)c1cccc(C(F)(F)F)c1`, for which, in assay [1], the inhibition is < 30%. The same compound displayed a half-inhibitory concentration (IC50) in assay [2] of 560 nM. For `Cc1ccc(CNC[C@H](NC(=O)CNC(=O)c2cc(C(F)(F)F)ccc2NC(=O)OC(C)C)C(=O)NC(C)(C)C)c(C)c1`, in assay [1], the inhibition is < 30%. In assay [2], this compound yielded an IC50 of 65 nM. In the same order, the values of `CCc1ccc(CNC[C@H](NC(=O)CNC(=O)c2cccc(C(F)(F)F)c2)C(=O)NC(C)(C)C)c(C)c1` are < 30% and 36 nM.

On to `Cc1ccc(CNC[C@H](NC(=O)CNC(=O)c2cc(OC(F)(F)F)ccc2N)C(=O)NC(C)(C)C)c(C)c1`, for which, in assay [1], the inhibition is < 30%. The same compound gave an IC50 in assay [2] of 28 nM. In the same order, the values of `CCNC(=O)C(C)(CNCc1ccc(C)cc1C)NC(=O)CNC(=O)c1cc(C(F)(F)F)ccc1N` (racemic) are < 30% and 8700 nM. Regarding `Cc1ccc(CNC[C@H](NC(=O)CNC(=O)c2cccc(C(F)(F)F)c2)C(C)C)c(C)c1`, the inhibition in assay [1] was < 30%. Regarding `Cc1ccc(CNC[C@H](NC(=O)CNC(=O)c2cccc(C(F)(F)F)c2)C(=O)NC2CCC2)c(C)c1`, the inhibition in assay [1] was < 30%. Moreover, in assay [2], the IC50 turned out to be 97 nM. For `Cc1ccc(CNC[C@H](NC(=O)CNC(=O)c2cccc(SC(F)(F)F)c2)C(=O)NC(C)(C)C)c(C)c1`, in that order: < 30% and 150 nM.

Regarding `Cc1ccc(CNC[C@H](NC(=O)CNC(=O)c2cc(NCC(C)C)cc(C(F)(F)F)c2)C(=O)NC(C)(C)C)c(C)c1`, the inhibition in assay [1] was < 30%. In addition, the concentration for half-maximal inhibition (IC50) in assay [2] is 130 nM. As for `Cc1ccc(CNC[C@@H](CO)NC(=O)CNC(=O)c2cccc(C(F)(F)F)c2)c(C)c1`, the inhibition in assay [1] was < 30%. This compound came in with an IC50 in assay [2] of 320 nM.

Consider `Cc1ccc(CNC[C@H](CO)NC(=O)CNC(=O)c2cccc(C(F)(F)F)c2)c(C)c1`, for which the inhibition in assay [1] is < 30%. For the same compound, the IC50 in assay [2] amounted to 2200 nM. For `Cc1ccc(CNC[C@H](NC(=O)CNC(=O)c2cccc(C(F)(F)F)c2)C(=O)NC2CCCCC2)c(C)c1`, in that order: < 30% and 150 nM. For `CC(C)(C)NC(=O)[C@H](CNCc1ccc(S(C)(=O)=O)cc1)NC(=O)CNC(=O)c1cccc(C(F)(F)F)c1`, the inhibition in assay [1] was < 30%. The same compound came in with a half-maximal inhibitory concentration (IC50) in assay [2] of 7200 nM.

For `Cc1ccc(CNC[C@H](NC(=O)CNC(=O)c2cccc(C(F)(F)F)c2)C(=O)N2CCCC2)c(C)c1`, the inhibition in assay [1] is < 30%. In addition, the 50% inhibitory concentration (IC50) in assay [2] amounted to 260 nM. In the same order, the values of `Cc1ccc(CNC[C@@H](NC(=O)CNC(=O)c2cccc(C(F)(F)F)c2)C(N)=O)c(C)c1` are < 30% and 630 nM. In the same order, the values of `CCCCc1ccc(CNC[C@H](NC(=O)CNC(=O)c2cccc(C(F)(F)F)c2)C(=O)NC(C)(C)C)cc1` are < 30% and 5600 nM. As to `Cc1ccc(CNC[C@H](NC(=O)CNC(=O)c2cccc(C(F)(F)F)c2)C(=O)NC2CCCC2)c(C)c1`, the inhibition in assay [1] is < 30%. Also, the IC50 in assay [2] was 99 nM. On to `Cc1ccc(CNC[C@H](NC(=O)CNC(=O)c2cccc(C(F)(F)F)c2)C(=O)NCC(F)(F)F)c(C)c1`, for which the inhibition in assay [1] was < 30%. In addition, the IC50 in assay [2] amounted to 55 nM. In the same order, the values of `Cc1ccc(CNC[C@H](NC(=O)CNC(=O)c2cccc(C(F)(F)F)c2)C(=O)O)c(C)c1` are < 30% and 5500 nM. For `Cc1ccc(CNC[C@H](NC(=O)CNC(=O)c2cccc(C(F)(F)F)c2)C(=O)NCC2CC2)c(C)c1`, in that order: < 30% and 60 nM.

For the compound `CNc1cc(C(=O)NCC(=O)N[C@@H](CNCc2ccc(C)cc2C)C(=O)NC(C)(C)C)cc(C(F)(F)F)c1`, the inhibition in assay [1] is < 30%. The IC50 in assay [2] worked out at 16 nM. Turning to `Cc1ccc(CNC[C@H](NC(=O)CNC(=O)c2cccc(C(F)(F)F)c2)C(=O)NC2CC2)c(C)c1`, the inhibition in assay [1] is < 30%. The half-maximal inhibitory concentration (IC50) in assay [2] was 88 nM. For `CON(C)C(=O)[C@H](CNCc1ccc(C)cc1C)NC(=O)CNC(=O)c1cccc(C(F)(F)F)c1`, in that order: < 30% and 110 nM. In the same order, the values of `Cc1ccc(CNC[C@H](NC(=O)CNC(=O)c2cccc(C(F)(F)F)c2)C(=O)NCc2ccccc2)c(C)c1` are < 30% and 7000 nM.

Regarding `Cc1ccc(CNC[C@H](NC(=O)CNC(=O)c2cccc(C(F)(F)F)c2)C(=O)NC(C)(C)C)cc1N`, in assay [1], the inhibition was < 30%. Besides, the IC50 in assay [2] is 120 nM. In the same order, the values of `Cc1ccc(CNC[C@H](NC(=O)CNC(=O)c2cccc(C(F)F)c2)C(=O)NC(C)(C)C)c(C)c1` are < 30% and 400 nM.

For the compound `COc1ccc(CNC[C@H](NC(=O)CNC(=O)c2cccc(C(F)(F)F)c2)C(=O)NC(C)(C)C)c(C)c1C`, in assay [1], the inhibition was < 30%. In assay [2], this compound came in with a half-inhibitory concentration (IC50) of 690 nM. Consider `Cc1ccc(CNC[C@H](NC(=O)CNC(=O)c2cccc(C(F)(F)F)c2)C(=O)N2CCOCC2)c(C)c1`, for which, in assay [1], the inhibition is < 30%. The same compound displayed a half-inhibitory concentration (IC50) in assay [2] of 490 nM. In the same order, the values of `COc1ccc(CNC[C@H](NC(=O)CNC(=O)c2cccc(C(F)(F)F)c2)C(=O)NC(C)(C)C)c(C)c1` are < 30% and 47 nM. In the case of `CCOC(=O)Nc1cc(C(=O)NCC(=O)N[C@@H](CNCc2ccc(C)cc2C)C(=O)NC(C)(C)C)cc(C(F)(F)F)c1`, the inhibition in assay [1] is < 30%. The compound also registered an IC50 in assay [2] of 310 nM. In the case of `CCNC(=O)[C@@H](CNC(=O)CNC(=O)c1cccc(C(F)(F)F)c1)NCc1ccc(C)cc1C`, the inhibition in assay [1] is < 30%. In assay [2], this compound registered an IC50 of 22000 nM.

Regarding `CNC(=O)[C@H](CNCc1ccc(C)cc1C)NC(=O)CNC(=O)c1cccc(C(F)(F)F)c1`, the inhibition in assay [1] was < 30%. In assay [2], this compound showed a 50% inhibitory concentration (IC50) of 230 nM.

`Cc1cc(Br)ccc1CNC[C@H](NC(=O)CNC(=O)c1cccc(C(F)(F)F)c1)C(=O)NC(C)(C)C`: the inhibition in assay [1] is < 30%. The compound further yielded a 50% inhibitory concentration (IC50) in assay [2] of 160 nM. As to `CCNC(=O)[C@H](CCNCc1ccc(C)cc1C)NC(=O)CNC(=O)c1cccc(C(F)(F)F)c1`, the inhibition in assay [1] is < 30%. The compound further registered an IC50 in assay [2] of 410 nM. For `CN(C)c1ccc(CNC[C@H](NC(=O)CNC(=O)c2cccc(C(F)(F)F)c2)C(=O)NC(C)(C)C)cc1`, in that order: < 30% and 430 nM. In the same order, the values of `COC(=O)[C@@H](CNCc1ccc(C)cc1C)NC(=O)CNC(=O)c1cccc(C(F)(F)F)c1` are < 30% and 1000 nM.

Regarding `CCc1ccc(CNC[C@H](NC(=O)CNC(=O)c2cccc(C(F)(F)F)c2)C(=O)NC(C)(C)C)cc1`, the inhibition in assay [1] was < 30%. This compound came in with a half-maximal inhibitory concentration (IC50) in assay [2] of 530 nM. For `COc1cc(C)c(CNC[C@H](NC(=O)CNC(=O)c2cccc(C(F)(F)F)c2)C(=O)NC(C)(C)C)cc1C`, in that order: < 30% and 1300 nM. For `Cc1ccc(CNC[C@H](NC(=O)CNC(=O)c2cc(C(F)(F)F)ccc2NC(=O)C2CCCCC2)C(=O)NC(C)(C)C)c(C)c1`, in that order: < 30% and 90 nM.

Turning to `Cc1ccc(CNC[C@H](NC(=O)CNC(=O)c2cccc(C(F)(F)F)c2)C(=O)NC(C)(C)CO)c(C)c1`, in assay [1], the inhibition was < 30%. Moreover, the IC50 in assay [2] is 190 nM.

`COC(=O)[C@@H](CNC(=O)CNC(=O)c1cccc(C(F)(F)F)c1)NCc1ccc(C)cc1C`: the inhibition in assay [1] is < 30%. This compound also had an IC50 in assay [2] of 15000 nM. In the case of `Cc1ccc(CNC[C@H](NC(=O)CNC(=O)c2cccc(C(F)(F)C(F)(F)F)c2)C(=O)NC(C)(C)C)c(C)c1`, the inhibition in assay [1] is < 30%. Moreover, in assay [2], the IC50 came to 65 nM. For `Cc1ccc(CNC[C@@H](NC(=O)CNC(=O)c2cccc(C(F)(F)F)c2)C(=O)NC(C)(C)C)c(C)c1`, in that order: < 30% and 110 nM. For `Cc1ccc(CN2CC[C@@H](NC(=O)CNC(=O)c3cccc(C(F)(F)F)c3)C2)c(C)c1`, in that order: < 30% and 17 nM.

With `Cc1ccc(CNC[C@H](NC(=O)CNC(=O)c2cc(NCc3ccccc3)cc(C(F)(F)F)c2)C(=O)NC(C)(C)C)c(C)c1`, the inhibition in assay [1] is < 30%. The IC50 in assay [2] is 110 nM.

As a reminder, the inhibition is the relative decrease from the control value, in per cent. For orientation: IC50 means the concentration needed to halve the response being measured. The low end stands for higher potency, the high end for lower potency.
